Measured values from ChEMBL document CHEMBL4130379, “Design, synthesis and bioevaluation of antitubulin agents carrying diaryl-5,5-fused-heterocycle scaffold” (Eur J Med Chem, 2017).
Activity calls are given as the source filed them. The calls are words filed in the database; no cut-off is given here.

Experiments:
SGC-7901 [1] = experiment: Antiproliferative activity against human SGC7901 cells after 72 hrs by MTT assay; type: functional, cell-based; conditions: SGC-7901, 72 h
How it was run: (§1)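 MTT assay on human SGC-7901 gastric adenocarcinoma, A549 lung adenocarcinoma and HT-1080 fibrosarcoma cells. The read-out was the half maximal inhibitory concentration (IC50). SMART and ABI were run in parallel as positive controls.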

A549 = experiment: Antiproliferative activity against human A549 cells after 72 hrs by MTT assay; type: functional, cell-based; conditions: A549, 72 h; how it was run: as §1
HT-1080 = experiment: Antiproliferative activity against human HT1080 cells after 72 hrs by MTT assay; type: functional, cell-based; conditions: HT-1080, 72 h; how it was run: as §1
Homo sapiens = species on record: Homo sapiens; experiment: Induction of cytoplasmic microtubule network disassembly in human SGC7901 cells at 2 times antiproliferative IC50 after 48 hrs by DAPI staining-based immunofluorescence microscopic method; type: cell-based
[2] = Inhibition of porcine brain tubulin polymerization preincubated for 1 min followed by GTP addition measured at 1 min intervals for 90 mins by spectrophotometric method
Sus scrofa = species on record: Sus scrofa; experiment: as above
SGC-7901 [3] = experiment: Cell cycle arrest in human SGC7901 cells assessed as decrease in cell levels at S phase at 0.044 uM after 6 to 72 hrs by propidium iodide staining-based flow cytometry; type: functional
How it was run: (§2)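 Time-course study in SGC-7901 cells treated with test agent. Cell cycle distribution (sub-G1, G0/G1, S, G2/M) and polyploidy were analysed by flow cytometry at successive time points.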

SGC-7901 [4] = experiment: Cell cycle arrest in human SGC7901 cells assessed as accumulation at G2/M phase at 0.044 uM by propidium iodide staining-based flow cytometry; type: functional; conditions: TDE = time-dependent effect; how it was run: as §2
SGC-7901 [5] = experiment: Cell cycle arrest in human SGC7901 cells assessed as decrease in cell levels at G0/G1 phase at 0.044 uM after 6 to 72 hrs by propidium iodide staining-based flow cytometry; type: functional; how it was run: as §2
SGC-7901 [6] = experiment: Cell cycle arrest in human SGC7901 cells assessed as induction of polyploidy at S phase at 0.044 uM after 24 hrs by propidium iodide staining-based flow cytometry; type: functional; how it was run: as §2
SGC-7901 [7] = experiment: Cell cycle arrest in human SGC7901 cells assessed as accumulation at sub-G1 phase at 0.044 uM after 6 to 72 hrs by propidium iodide staining-based flow cytometry; type: functional; how it was run: as §2

IC50 (SGC-7901 [1]) [µM] | IC50 (A549) [µM] | IC50 (HT-1080) [µM] | Compound | also measured
33.5 | 29.3 | 51.3 | COc1cc(-c2n[nH]c3cc(-c4ccc(C)cc4)nn23)cc(OC)c1OC | –
3.75 | 2.29 | 1.88 | COc1ccc(-c2nn3c(-c4ccc(OC)c(OC)c4OC)nnc3s2)cc1 | –
0.022 | 0.029 | 0.027 | COc1ccc(-c2nn3c(-c4cc(OC)c(OC)c(OC)c4)nnc3s2)cc1N | Activity (Homo sapiens): Active; IC50 [2]: 0.77 µM; inhibition (Sus scrofa): Dose-dependent effect; Activity (SGC-7901 [3]): Active; Activity (SGC-7901 [4]): Tde; Activity (SGC-7901 [5]): Active; Activity (SGC-7901 [6]): Active; Activity (SGC-7901 [7]): Active
13.8 | 17.4 | 17.8 | COc1ccc(-c2cc3[nH]nc(-c4cc(OC)c(OC)c(OC)c4)n3n2)cc1N | –
0.019 | 0.029 | 0.028 | COc1cc(C(=O)c2csc(-c3ccccc3)n2)cc(OC)c1OC | Activity (Homo sapiens): Active
48.3 | 58.2 | 35.6 | COc1ccc(-c2cc3[nH]nc(-c4cc(OC)c(OC)c(OC)c4)n3n2)cc1[N+](=O)[O-] | –
23.2 | 26.5 | 30.2 | COc1ccc(-c2nn3c(-c4cc(OC)c(OC)c(OC)c4)nnc3s2)cc1[N+](=O)[O-] | –
26.8 | 26.4 | 26.5 | COc1ccc(-c2cc3[nH]nc(-c4cc(OC)c(OC)c(OC)c4)n3n2)cc1 | –
37.7 | 30.4 | 32.8 | COc1ccc(-c2nnc3sc(-c4ccc(OC)c([N+](=O)[O-])c4)nn23)cc1OC | –
6.12 | 1.21 | 6.81 | COc1cc(-c2n[nH]c3cc(-c4ccc(Cl)cc4)nn23)cc(OC)c1OC | –
0.083 | 0.522 | 0.339 | COc1ccc(-c2nn3c(-c4ccc(OC)c(OC)c4)nnc3s2)cc1N | –

Second part, the compound before the results:

Compound | IC50 (SGC-7901 [1]) [µM] | IC50 (A549) [µM] | IC50 (HT-1080) [µM] | also measured
COc1ccc(-c2nnc3sc(-c4ccc(OC)c([N+](=O)[O-])c4)nn23)cc1 | 22.1 | 26.9 | 27.3 | –
COc1ccc(-c2nn3c(-c4ccc5c(c4)OCO5)nnc3s2)cc1[N+](=O)[O-] | 37.8 | 32.8 | 30.3 | –
Cc1ccc(-c2nn3c(-c4ccc5c(c4)OCO5)nnc3s2)cc1 | 24 | 27.7 | 26.8 | –
COc1cc(C(=O)c2c[nH]c(-c3ccccc3)n2)cc(OC)c1OC | 0.81 | 0.98 | 0.15 | –
COc1ccc(-c2nn3c(-c4ccc5c(c4)OCO5)nnc3s2)cc1N | 0.057 | 0.272 | 0.327 | –
COc1ccc(-c2nn3c(-c4ccc(OC)c(OC)c4OC)nnc3s2)cc1[N+](=O)[O-] | 32.5 | 33.8 | 35.1 | –
COc1ccc(-c2nnc3sc(-c4ccc(C)cc4)nn23)c(OC)c1OC | 0.186 | 0.803 | 0.089 | –
COc1cccc(-c2nnc3sc(-c4ccc(OC)c(N)c4)nn23)c1 | 0.059 | 0.12 | 0.088 | –
COc1ccc(-c2nn3c(-c4ccc5c(c4)OCO5)nnc3s2)cc1 | 25.6 | 29.7 | 24.5 | –
COc1ccc(-c2nn3c(-c4ccc(OC)c(OC)c4OC)nnc3s2)cc1N | 0.062 | 0.082 | 0.073 | –
COc1ccc(-c2nnc3sc(-c4ccc(OC)c(N)c4)nn23)cc1 | 14.2 | 14.9 | 16.4 | –
COc1cccc(-c2nnc3sc(-c4ccc(OC)c([N+](=O)[O-])c4)nn23)c1 | 34.7 | 29.5 | 33 | –
